Laboratory results reported in ChEMBL document CHEMBL5058577, “EUbOPEN Chemogenomics Library 2 (Multiplex)” (2022).

Tested on: Fibroblast
Test: Multiplex assay against human fibroblast
Format: toxicity, cell-based
Procedure, shortened: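 Live cells were stained at seeding with Hoechst33342, BioTracker Green Microtubule Cytoskeleton Dye, MitoTracker Red and Annexin V Alexa Fluor 680, then imaged on a CQ1 microscope at 37°C and 5% CO2 after compound addition. CellPathfinder machine-learning gating split cells into Hoechst high-intensity objects or normal cells. Normal cells were split into healthy, pyknosed or fragmented nuclei, and pyknosed cells into mitotic or apoptotic. Tubulin, mitochondrial-mass and membrane-permeability phenotypes are per cents of healthy-nucleus cells.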

[1] = 12 h, 1 µM, compound concentration 1 uM, replicate 1
[2] = 12 h, 1 µM, compound concentration 1 uM, replicate 2
[3] = 12 h, 10 µM, compound concentration 10 uM, replicate 1
[4] = 12 h, 10 µM, compound concentration 10 uM, replicate 2
[5] = 24 h, 1 µM, compound concentration 1 uM, replicate 1
[6] = 24 h, 1 µM, compound concentration 1 uM, replicate 2
[7] = 24 h, 10 µM, compound concentration 10 uM, replicate 1
[8] = 24 h, 10 µM, compound concentration 10 uM, replicate 2
[9] = 48 h, 1 µM, compound concentration 1 uM, replicate 1
[10] = 48 h, 1 µM, compound concentration 1 uM, replicate 2
[11] = 48 h, 10 µM, compound concentration 10 uM, replicate 1
[12] = 48 h, 10 µM, compound concentration 10 uM, replicate 2

## COC[C@@H](c1ccc(C(F)(F)F)cc1)N1CCN(C2(C)CCN(C(=O)c3c(C)ncnc3C)CC2)C[C@@H]1C.O=C(O)/C=C\C(=O)O [VICRIVIROC MALEATE]
[1]
  Population Apoptotic (%): 36%
  Population Fragmented Nuclei (%): 23%
  Population Healthy Nuclei (%): 53%
  Population Hoechst High Intensity Objects (%): 4%
  Population Membrane Permeable-Phenotype (%): 2%
  Population Mitochondria Different-Phenotype (%): 11%
  Population Mitotic Cells (%): 63%
  Population Normal (%): 95%
  Population Pyknosed Nuclei (%): 22%
  Population Tubulin-Different-Phenotype (%): 16%
  Total Cell Count: 138
[2]
  Population Healthy Nuclei (%): 51%
  Population Membrane Permeable-Phenotype (%): 5%
  Population Mitochondria Different-Phenotype (%): 13%
  Population Pyknosed Nuclei (%): 25%
  Population Tubulin-Different-Phenotype (%): 41%
  Total Cell Count: 190
[3]
  Population Apoptotic (%): 58%
  Population Fragmented Nuclei (%): 26%
  Population Healthy Nuclei (%): 59%
  Population Hoechst High Intensity Objects (%): 17%
  Population Membrane Permeable-Phenotype (%): 2%
  Population Mitochondria Different-Phenotype (%): 4%
  Population Mitotic Cells (%): 41%
  Population Normal (%): 82%
  Population Pyknosed Nuclei (%): 14%
  Population Tubulin-Different-Phenotype (%): 45%
  Total Cell Count: 208
[4]
  Population Apoptotic (%): 33%
  Population Fragmented Nuclei (%): 48%
  Population Healthy Nuclei (%): 33%
  Population Hoechst High Intensity Objects (%): 20%
  Population Membrane Permeable-Phenotype (%): 12%
  Population Mitotic Cells (%): 66%
  Population Normal (%): 79%
  Population Pyknosed Nuclei (%): 18%
  Population Tubulin-Different-Phenotype (%): 67%
  Total Cell Count: 186
[5]
  Population Apoptotic (%): 66%
  Population Fragmented Nuclei (%): 21%
  Population Healthy Nuclei (%): 57%
  Population Hoechst High Intensity Objects (%): 3%
  Population Membrane Permeable-Phenotype (%): 1%
  Population Mitochondria Different-Phenotype (%): 7%
  Population Mitotic Cells (%): 33%
  Population Normal (%): 96%
  Population Pyknosed Nuclei (%): 20%
  Population Tubulin-Different-Phenotype (%): 18%
  Total Cell Count: 138
[6]
  Population Apoptotic (%): 30%
  Population Fragmented Nuclei (%): 28%
  Population Healthy Nuclei (%): 50%
  Population Membrane Permeable-Phenotype (%): 8%
  Population Mitochondria Different-Phenotype (%): 20%
  Population Mitotic Cells (%): 69%
  Population Pyknosed Nuclei (%): 21%
  Population Tubulin-Different-Phenotype (%): 41%
  Total Cell Count: 204
[7]
  Population Apoptotic (%): 73%
  Population Fragmented Nuclei (%): 23%
  Population Healthy Nuclei (%): 64%
  Population Hoechst High Intensity Objects (%): 12%
  Population Membrane Permeable-Phenotype (%): 0%
  Population Mitochondria Different-Phenotype (%): 5%
  Population Mitotic Cells (%): 26%
  Population Normal (%): 87%
  Population Pyknosed Nuclei (%): 11%
  Population Tubulin-Different-Phenotype (%): 42%
  Total Cell Count: 196
[8]
  Population Apoptotic (%): 42%
  Population Fragmented Nuclei (%): 46%
  Population Healthy Nuclei (%): 39%
  Population Hoechst High Intensity Objects (%): 21%
  Population Membrane Permeable-Phenotype (%): 8%
  Population Mitochondria Different-Phenotype (%): 12%
  Population Mitotic Cells (%): 57%
  Population Normal (%): 78%
  Population Pyknosed Nuclei (%): 14%
  Population Tubulin-Different-Phenotype (%): 60%
  Total Cell Count: 183
[9]
  Population Apoptotic (%): 59%
  Population Fragmented Nuclei (%): 21%
  Population Healthy Nuclei (%): 56%
  Population Hoechst High Intensity Objects (%): 3%
  Population Membrane Permeable-Phenotype (%): 0%
  Population Mitochondria Different-Phenotype (%): 7%
  Population Mitotic Cells (%): 40%
  Population Normal (%): 96%
  Population Pyknosed Nuclei (%): 21%
  Population Tubulin-Different-Phenotype (%): 34%
  Total Cell Count: 127
[10]
  Population Apoptotic (%): 53%
  Population Fragmented Nuclei (%): 33%
  Population Healthy Nuclei (%): 50%
  Population Hoechst High Intensity Objects (%): 5%
  Population Membrane Permeable-Phenotype (%): 9%
  Population Mitochondria Different-Phenotype (%): 19%
  Population Mitotic Cells (%): 46%
  Population Normal (%): 95%
  Population Pyknosed Nuclei (%): 15%
  Population Tubulin-Different-Phenotype (%): 58%
  Total Cell Count: 180
[11]
  Population Apoptotic (%): 73%
  Population Fragmented Nuclei (%): 23%
  Population Healthy Nuclei (%): 65%
  Population Hoechst High Intensity Objects (%): 14%
  Population Membrane Permeable-Phenotype (%): 0%
  Population Mitochondria Different-Phenotype (%): 5%
  Population Mitotic Cells (%): 26%
  Population Normal (%): 85%
  Population Pyknosed Nuclei (%): 10%
  Population Tubulin-Different-Phenotype (%): 48%
  Total Cell Count: 206
[12]
  Population Apoptotic (%): 53%
  Population Fragmented Nuclei (%): 54%
  Population Healthy Nuclei (%): 35%
  Population Hoechst High Intensity Objects (%): 20%
  Population Membrane Permeable-Phenotype (%): 9%
  Population Mitochondria Different-Phenotype (%): 10%
  Population Mitotic Cells (%): 46%
  Population Normal (%): 79%
  Population Pyknosed Nuclei (%): 9%
  Population Tubulin-Different-Phenotype (%): 61%
  Total Cell Count: 193
